Measurements as given in ChEMBL document CHEMBL5260861, “Examination of aminophenol-containing compounds designed as antiproliferative agents and potential atypical retinoids” (2023).
The source made the active and inactive calls. The rule behind the calls is not given here.

Key:
PC-3 [1] = test: Antiproliferative activity against human PC-3 cells assessed as inhibition of cell growth at 4 to 10 uM incubated for 72 hrs by MTT assay; format: functional, cell-based; conditions: dose 4-10 µM
Method in brief: (§1)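 Cells seeded at 1–4 × 10^4 cells/mL in RPMI 1640 with 10% FBS and 1 mM HEPES, 37 °C, 5% CO2. After 24 h, compounds added at various concentrations for 72 h; controls received 0.1% DMSO. Viable cells measured by MTT. Percent net growth calculated relative to control, correcting for initial absorbance. Mean ± SD (n = 3).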

MCF7 [2] = test: Antiproliferative activity against human MCF7 cells assessed as inhibition of cell growth at 4 uM incubated for 72 hrs by MTT assay; format: functional; method in brief: as §1
MCF7 [3] = test: Antiproliferative activity against human MCF7 cells assessed as inhibition of cell growth at 4 to 10 uM incubated for 72 hrs by MTT assay; format: functional, cell-based; conditions: dose 4-10 µM; method in brief: as §1
PC-3 [4] = test: Antiproliferative activity against human PC-3 cells assessed as inhibition of cell growth incubated for 72 hrs by MTT assay; format: functional, cell-based; conditions: dose 1-10 µM; method in brief: as §1
MCF7 [5] = test: Antiproliferative activity against human MCF7 cells assessed as inhibition of cell growth incubated for 72 hrs by MTT assay; format: functional, cell-based; conditions: dose 1-10 µM; method in brief: as §1
PC-3 [6] = test: Antiproliferative activity against human PC-3 cells assessed as inhibition of cell growth at 1 uM incubated for 72 hrs by MTT assay; format: functional; method in brief: as §1
MCF7 [7] = test: Antiproliferative activity against human MCF7 cells assessed as inhibition of cell growth at 10 uM incubated for 72 hrs by MTT assay; format: functional; method in brief: as §1
PC-3 [8] = test: Antiproliferative activity against human PC-3 cells assessed as inhibition of cell growth at 1 to 10 uM incubated for 72 hrs by MTT assay; format: functional, cell-based; conditions: dose 1-10 µM; method in brief: as §1
MCF7 [9] = test: Antiproliferative activity against human MCF7 cells assessed as inhibition of cell growth at 1 to 10 uM incubated for 72 hrs by MTT assay; format: functional, cell-based; conditions: dose 1-10 µM; method in brief: as §1
PC-3 [10] = test: Antiproliferative activity against human PC-3 cells assessed as inhibition of cell growth at 10 uM incubated for 72 hrs by MTT assay; format: functional; method in brief: as §1
PC-3 [11] = test: Induction of apoptosis in human PC-3 cells assessed as accumulation of cells at subG1 phase at 10 uM incubated for 24 hrs by propidium iodide staining based flow cytometry; format: functional, cell-based
Method in brief: (§2)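 Cells seeded at 2 × 10^4 cells/mL and grown 24 h, then given 10 μM compound or DMSO for 24 h. Harvested cells fixed in 70% ethanol at 4 °C overnight, washed twice with PBS, and treated with 100 μg/mL RNase A (37 °C, 30 min). Stained with 10 μg/mL propidium iodide; cell cycle analysed by flow cytometry.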

PC-3 [12] = test: Effect in Bcl-2 protein expression in human PC-3 cells at 10 uM incubated for 72 hrs by immunoblotting analysis; format: functional, cell-based
Method in brief: (§3)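 Cells seeded at 2 × 10^4 cells/mL and grown 24 h, then given 10 μM compound or DMSO for 72 h. Whole-cell lysates prepared in NP40 buffer (25 mM Tris-HCl pH 8, 150 mM NaCl, 0.5% NP40, NaF, Na3VO4, protease inhibitors), quantified by BCA. Lysates run on SDS-PAGE and blotted. Probed for Bcl-2, Bcl-xL, ERK/p-ERK, Akt/p-Akt and β-actin. Control set to 1.0; mean ± SD (n = 3).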

PC-3 [13] = test: Inhibition of Akt phosphorylation in human PC-3 cells assessed as decrease in phosphorylated Akt level at 10 uM incubated for 72 hrs by immunoblotting analysis; format: cell-based; method in brief: as §3
PC-3 [14] = test: Inhibition of ERK phosphorylation in human PC-3 cells at 10 uM incubated for 72 hrs by immunoblotting analysis; format: cell-based; method in brief: as §3
MCF7 [15] = test: Inhibition of Akt phosphorylation in human MCF7 cells assessed as decrease in phosphorylated Akt level at 10 uM incubated for 72 hrs by immunoblotting analysis; format: cell-based; method in brief: as §3
MCF7 [16] = test: Effect on Bcl-2 protein expression in human MCF7 cells at 10 uM incubated for 72 hrs by immunoblotting analysis; format: functional, cell-based; method in brief: as §3
[17] = biological target: T1, Retinoic acid receptor alpha (Homo sapiens) (UniProt P10276); test: Agonist activity at human RAR-alpha assessed as receptor transactivation at 500 to 20000 nM incubated for 24 hrs by luciferase reporter gene assay; conditions: dose 500-20000 nM
T1 sequence (whole entry): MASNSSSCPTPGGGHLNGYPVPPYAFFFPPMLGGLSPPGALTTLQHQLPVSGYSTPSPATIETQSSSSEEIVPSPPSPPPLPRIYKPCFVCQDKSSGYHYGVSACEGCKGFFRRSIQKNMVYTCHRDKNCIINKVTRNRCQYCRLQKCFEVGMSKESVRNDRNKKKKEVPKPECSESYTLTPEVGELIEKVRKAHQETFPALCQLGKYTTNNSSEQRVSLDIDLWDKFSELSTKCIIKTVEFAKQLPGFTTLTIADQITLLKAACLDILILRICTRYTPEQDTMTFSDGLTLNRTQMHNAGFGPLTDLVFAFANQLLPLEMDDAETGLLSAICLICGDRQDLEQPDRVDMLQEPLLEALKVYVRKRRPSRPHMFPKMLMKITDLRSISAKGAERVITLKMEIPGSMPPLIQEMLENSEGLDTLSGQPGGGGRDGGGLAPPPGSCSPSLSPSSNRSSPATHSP
Method in brief: (§4)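 INDIGO RARα or RXRα reporter cells seeded, then medium containing compound added (0.5, 1, 4, 10, 20 μM); 24 h at 37 °C. Medium removed, luciferase detection reagent added, light emission read. 9-cis-retinoic acid (0.5–500 nM) served as positive control. Three replicate wells per vehicle control; mean ± SD (n = 3).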

PC-3 [18] = test: Antiproliferative activity against human PC-3 cells assessed as inhibition of cell growth at 4 uM incubated for 72 hrs by MTT assay; format: functional; method in brief: as §1
MCF7 [19] = test: Induction of cell cycle arrest in human MCF7 cells at 10 uM incubated for 24 hrs by propidium iodide staining based flow cytometry; format: functional; method in brief: as §2
PC-3 [20] = test: Induction of cell cycle arrest in human PC-3 cells at 10 uM incubated for 24 hrs by propidium iodide staining based flow cytometry; format: functional; method in brief: as §2
PC-3 [21] = test: Induction of autophagy in human PC-3 cells assessed as increase in LC3-II protein expression at 10 uM incubated for 72 hrs by immunoblotting analysis relative to control; format: functional
Method in brief: (§5)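 Cells seeded at 2 × 10^4 cells/mL and grown 24 h at 37 °C in 5% CO2 in RPMI 1640 with 10% FBS and 1 mM HEPES. They were then treated 72 h with compound at 10 μM or with DMSO control. Whole-cell lysates were made in NP40 buffer, protein measured by BCA, and samples run on SDS-PAGE. LC3 was probed with β-actin as loading control. Control was set to 1.0; mean ± SD, n = 3.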

MCF7 [22] = test: Inhibition of ERK phosphorylation in human MCF7 cells at 10 uM incubated for 72 hrs by immunoblotting analysis; format: cell-based; method in brief: as §3
MCF7 [23] = test: Induction of autophagy in human MCF7 cells assessed as increase in LC3-II protein expression at 10 uM incubated for 72 hrs by immunoblotting analysis relative to control; format: functional; method in brief: as §5
MCF7 [24] = test: Induction of apoptosis in human MCF7 cells assessed as accumulation of cells at subG1 phase at 10 uM incubated for 24 hrs by propidium iodide staining based flow cytometry; format: functional, cell-based; method in brief: as §2
MCF7 [25] = test: Effect in Bcl-xL protein expression in human MCF7 cells at 10 uM incubated for 72 hrs by immunoblotting analysis; format: functional, cell-based; method in brief: as §3
[26] = biological target: T2, Retinoic acid receptor RXR-alpha (Homo sapiens) (UniProt P19793); test: Agonist activity at human RXR-alpha assessed as receptor transactivation at 500 to 20000 nM incubated for 24 hrs by luciferase reporter gene assay; conditions: dose 500-20000 nM; method in brief: as §4
T2 sequence (whole entry): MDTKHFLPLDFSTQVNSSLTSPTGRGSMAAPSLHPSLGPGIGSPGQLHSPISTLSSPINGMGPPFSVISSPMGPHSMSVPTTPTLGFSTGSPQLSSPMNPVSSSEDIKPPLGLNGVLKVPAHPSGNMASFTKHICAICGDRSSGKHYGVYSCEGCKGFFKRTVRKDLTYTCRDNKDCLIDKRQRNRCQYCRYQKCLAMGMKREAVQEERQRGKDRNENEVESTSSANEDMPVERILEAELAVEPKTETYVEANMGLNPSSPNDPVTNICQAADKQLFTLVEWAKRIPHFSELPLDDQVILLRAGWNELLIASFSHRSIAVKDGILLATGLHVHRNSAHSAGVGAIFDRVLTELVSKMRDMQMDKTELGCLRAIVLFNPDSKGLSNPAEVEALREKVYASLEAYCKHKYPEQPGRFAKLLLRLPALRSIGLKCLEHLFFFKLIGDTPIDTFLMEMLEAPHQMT

PC-3 [27] = test: Effect in Bcl-xL protein expression in human PC-3 cells at 10 uM incubated for 72 hrs by immunoblotting analysis; format: functional, cell-based; method in brief: as §3

O=C(O)CCCCCCC(=O)Nc1ccc(O)cc1
Activity (PC-3 [1]): inactive | inhibition at 4 µM (MCF7 [2]): 30% | Activity (MCF7 [3]): Active

CCCCCCCCNc1ccc(O)cc1
Activity (PC-3 [4]): Dose-Dependent Effect | inhibition at 4 µM (MCF7 [2]): 14% | Activity (MCF7 [5]): Dose-Dependent Effect | inhibition at 1 µM (PC-3 [6]): 33% | inhibition at 10 µM (MCF7 [7]): 45%

O=C(O)CCCCCCCCCNc1ccc(O)cc1
Activity (PC-3 [8]): inactive | Activity (MCF7 [9]): inactive

CCCCCCCC(=O)Nc1ccc(O)cc1
Activity (PC-3 [1]): Active | Activity (MCF7 [3]): inactive | inhibition at 10 µM (PC-3 [10]): 45%

O=C(O)CCCCCCCNc1ccc(O)cc1
Activity (PC-3 [8]): inactive | Activity (MCF7 [9]): inactive

O=C(O)CCCCCCCCCCC(=O)Nc1ccc(O)cc1
inhibition at 4 µM (MCF7 [2]): 40% | Activity (PC-3 [11]): inactive | Activity (PC-3 [12]): inactive | inhibition (PC-3 [13]): 35% | inhibition (PC-3 [14]): inactive | inhibition (MCF7 [15]): Active | Activity (MCF7 [16]): inactive | Activity [17]: inactive | inhibition at 4 µM (PC-3 [18]): 54% | Activity (MCF7 [19]): inactive | Activity (PC-3 [20]): inactive | fold change (FC) (PC-3 [21]): 1.5 | inhibition (MCF7 [22]): inactive | Activity (MCF7 [3]): Active | fold change (FC) (MCF7 [23]): 1.6 | Activity (MCF7 [24]): inactive | Activity (MCF7 [25]): inactive | Activity [26]: inactive | Activity (PC-3 [27]): inactive | inhibition at 10 µM (PC-3 [10]): 70%

O=C(O)CCCCCCCCC(=O)Nc1ccc(O)cc1
Activity (PC-3 [1]): inactive | inhibition at 4 µM (MCF7 [2]): 28% | Activity (MCF7 [3]): Active

CCCCCCCCCCCC(=O)Nc1ccc(O)cc1
Activity (PC-3 [1]): Active | Activity (MCF7 [3]): inactive | inhibition at 10 µM (PC-3 [10]): 24%

O=C(O)CCCCCCCCCCCNc1ccc(O)cc1
Activity (PC-3 [8]): inactive | Activity (MCF7 [9]): inactive

COC(=O)CCCCCCC(=O)Nc1ccc(O)cc1
Activity (MCF7 [9]): inactive

CCCCCCCCCCNc1ccc(O)cc1
Activity (PC-3 [4]): Dose-Dependent Effect | inhibition at 4 µM (MCF7 [2]): 31% | Activity (MCF7 [5]): Dose-Dependent Effect | inhibition at 1 µM (PC-3 [6]): 65% | inhibition at 10 µM (MCF7 [7]): 51%

COC(=O)CCCCCCCNc1ccc(O)cc1
Activity (MCF7 [9]): inactive

COC(=O)CCCCCCCCCNc1ccc(O)cc1
Activity (MCF7 [9]): inactive

COC(=O)CCCCCCCCC(=O)Nc1ccc(O)cc1
Activity (MCF7 [9]): inactive

CCCCCCCCCC(=O)Nc1ccc(O)cc1
Activity (PC-3 [1]): Active | Activity (MCF7 [3]): inactive | inhibition at 10 µM (PC-3 [10]): 43%

COC(=O)CCCCCCCCCCC(=O)Nc1ccc(O)cc1
Activity (MCF7 [9]): inactive | inhibition at 10 µM (PC-3 [10]): 10%

CCCCCCCCCCCCNc1ccc(O)cc1
Activity (PC-3 [4]): Dose-Dependent Effect | inhibition at 4 µM (MCF7 [2]): 61% | Activity (MCF7 [5]): Dose-Dependent Effect | inhibition at 1 µM (PC-3 [6]): 91% | inhibition at 10 µM (MCF7 [7]): 73%

CC1=C(/C=C/C(C)=C/C=C/C(C)=C/C(=O)O)C(C)(C)CCC1 [TRETINOIN]
inhibition at 4 µM (MCF7 [2]): 37% | inhibition at 4 µM (PC-3 [18]): 18%

COC(=O)CCCCCCCCCCCNc1ccc(O)cc1
Activity (MCF7 [9]): inactive | inhibition at 10 µM (PC-3 [10]): 10%
